From ChEMBL document CHEMBL4118209, “Development of autotaxin inhibitors: A series of zinc binding triazoles” (Bioorg Med Chem Lett, 2018)
In brackets after ≈: the same amount, converted by molar mass.

What was measured:
[1] = Intrinsic clearance in Sprague-Dawley rat liver microsomes at 1 uM by HPLC analysis; format: ADME, microsome; details: read-out: CLH
[2] = target: T1, Autotaxin (Homo sapiens, UniProt Q13822); assay: Inhibition of ATX (unknown origin) assessed as decrease in choline release
[3] = Permeability assessed as drug absorption at 50 ug/ml after 5 hrs by PAMPA; details: at 50 µg/mL
[4] = Equilibrium solubility of compound at pH 6.8 by high-throughput screening method; details: buffer
[5] = tested on: Rattus norvegicus; assay: In vivo inhibition of ATX in Sprague-Dawley rat assessed as reduction in LPA 16:0 levels in serum at 0.3 mg/kg, po measured over 24 hrs by LCMS analysis relative to control; format: functional
Outline: (§1)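 Male Sprague-Dawley rats (n = 6 per group) were given compound or vehicle (0.5% methyl cellulose:0.5% Tween80) orally at 5 ml/kg. Tail-vein blood was taken at various times without anticoagulant, held 30 min at room temperature, and spun at 700g for 10 min. Serum was stored at −80 °C. LPA isoforms were measured by LC-MS/MS, and PK/PD was assessed with a link model.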

[6] = Intrinsic clearance in human liver microsomes at 1 uM by HPLC analysis; format: ADME, microsome; details: read-out: CLH
[7] = Volume of distribution at steady state in Sprague-Dawley rat at 1 mg/kg, iv; format: ADME, organism-based; details: in vivo, read-out: Vdss
[8] = Clearance in Sprague-Dawley rat at 1 mg/kg, iv; format: ADME, organism-based; details: in vivo
[9] = tested on: Rattus norvegicus; assay: AUC (0 to infinity) in Sprague-Dawley rat at 10 mg/kg, po; format: ADME, organism-based; parameters: dose 10 mg/kg, time infinity, route oral; details: in vivo
[10] = Thermodynamic solubility in FeSSIF; format: physicochemical; details: read-out: Therm_solubility
[11] = Cmax in Sprague-Dawley rat at 10 mg/kg, po; format: ADME, organism-based; parameters: dose 10 mg/kg, route oral; details: in vivo
[12] = tested on: Rattus norvegicus; assay: In vivo inhibition of ATX in Sprague-Dawley rat assessed as reduction in LPA 18:0 levels in serum at 0.3 mg/kg, po measured over 24 hrs by LCMS analysis relative to control; format: functional; outline: as §1
[13] = tested on: Rattus norvegicus; assay: In vivo inhibition of ATX in po dosed Sprague-Dawley rat assessed as reduction in LPA 18:1 levels in serum measured over 24 hrs by LCMS analysis; format: functional, organism-based; outline: as §1
[14] = Fraction unbound in human plasma at 5 uM after 2 to 6 hrs by rapid equilibrium dialysis method; format: ADME, cell-free
[15] = tested on: Rattus norvegicus; assay: In vivo inhibition of ATX in Sprague-Dawley rat assessed as reduction in LPA 24:4 levels in serum at 0.3 mg/kg, po measured over 24 hrs by LCMS analysis relative to control; format: functional; details: in the assay text read “LPA 20:4” for “LPA 24:4”; outline: as §1
[16] = tested on: Rattus norvegicus; assay: In vivo inhibition of ATX in Sprague-Dawley rat assessed as reduction in LPA 18:1 levels in serum at 0.3 mg/kg, po measured over 24 hrs by LCMS analysis relative to control; format: functional; outline: as §1
[17] = tested on: Rattus norvegicus; assay: In vivo inhibition of ATX in po dosed Sprague-Dawley rat assessed as reduction in LPA 24:4 levels in serum measured over 24 hrs by LCMS analysis; format: functional, organism-based; details: in the assay text read “LPA 20:4” for “LPA 24:4”; outline: as §1
[18] = tested on: Rattus norvegicus; assay: In vivo inhibition of ATX in po dosed Sprague-Dawley rat assessed as reduction in LPA 16:0 levels in serum measured over 24 hrs by LCMS analysis; format: functional, organism-based; outline: as §1
[19] = Tmax in Sprague-Dawley rat at 10 mg/kg, po; format: ADME, organism-based; details: in vivo
[20] = Oral bioavailability in Sprague-Dawley rat at 10 mg/kg; format: ADME, organism-based; details: in vivo
[21] = tested on: Rattus norvegicus; assay: In vivo inhibition of ATX in po dosed Sprague-Dawley rat assessed as reduction in LPA 18:0 levels in serum measured over 24 hrs by LCMS analysis; format: functional, organism-based; outline: as §1
[22] = Fraction unbound in rat plasma at 5 uM after 2 to 6 hrs by rapid equilibrium dialysis method; format: ADME, cell-free
[23] = Half life in Sprague-Dawley rat at 1 mg/kg, iv; format: ADME, organism-based; details: in vivo
[24] = target: T1, Autotaxin; assay: Inhibition of ATX in human serum assessed as reduction in LPA 18:1 levels after 3 hrs by LC-MS/MS analysis
Outline: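 Human serum was cleared of coagulated blood by centrifugation (2100g, 10 min, room temperature) and stored at −80 °C. It was incubated with compound (0.5 nM–10 μM) with shaking at 37 °C for 3 h. LPA was extracted into methanol with 30 mM citric acid and LPA 17:0 internal standard (0.5 µM), then quantified by LC-MS/MS (negative-ion MRM). IC50 was obtained by non-linear regression.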

[25] = target: T2, Voltage-gated inwardly rectifying potassium channel KCNH2 (Homo sapiens, UniProt Q12809); assay: Inhibition of human ERG expressed in CHO-K1 cells at -90 mV holding potential by Qpatch clamp assay
T2 sequence (Q12809 whole entry): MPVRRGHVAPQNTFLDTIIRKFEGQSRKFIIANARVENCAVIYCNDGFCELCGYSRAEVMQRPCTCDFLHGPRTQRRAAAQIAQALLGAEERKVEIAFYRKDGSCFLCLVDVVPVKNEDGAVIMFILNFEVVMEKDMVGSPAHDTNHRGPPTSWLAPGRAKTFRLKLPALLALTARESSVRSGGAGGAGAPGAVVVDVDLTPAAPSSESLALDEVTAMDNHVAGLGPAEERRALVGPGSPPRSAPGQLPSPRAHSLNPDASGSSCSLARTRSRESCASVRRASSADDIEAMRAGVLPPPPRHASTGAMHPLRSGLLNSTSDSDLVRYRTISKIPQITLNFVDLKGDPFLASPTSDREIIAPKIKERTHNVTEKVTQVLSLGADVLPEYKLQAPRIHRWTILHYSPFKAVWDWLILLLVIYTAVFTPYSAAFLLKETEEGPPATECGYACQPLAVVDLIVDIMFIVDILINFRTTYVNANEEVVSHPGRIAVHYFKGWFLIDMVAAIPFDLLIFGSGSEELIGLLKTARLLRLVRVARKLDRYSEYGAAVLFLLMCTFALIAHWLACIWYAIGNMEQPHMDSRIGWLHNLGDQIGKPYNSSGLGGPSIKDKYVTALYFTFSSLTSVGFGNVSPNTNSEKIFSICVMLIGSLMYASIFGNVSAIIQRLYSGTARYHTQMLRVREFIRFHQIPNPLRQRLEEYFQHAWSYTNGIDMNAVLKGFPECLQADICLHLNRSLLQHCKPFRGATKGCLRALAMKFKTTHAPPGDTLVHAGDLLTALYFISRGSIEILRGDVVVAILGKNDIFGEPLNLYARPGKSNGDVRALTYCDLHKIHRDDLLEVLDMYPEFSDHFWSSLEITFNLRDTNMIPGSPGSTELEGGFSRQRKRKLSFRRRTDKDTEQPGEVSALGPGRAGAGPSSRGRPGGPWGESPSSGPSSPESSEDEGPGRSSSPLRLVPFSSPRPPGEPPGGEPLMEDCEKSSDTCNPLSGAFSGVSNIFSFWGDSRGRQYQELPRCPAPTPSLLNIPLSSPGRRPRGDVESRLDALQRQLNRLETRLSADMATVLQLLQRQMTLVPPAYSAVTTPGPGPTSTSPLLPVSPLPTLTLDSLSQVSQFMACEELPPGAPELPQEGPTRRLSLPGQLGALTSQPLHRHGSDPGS

[26] = Oral bioavailability in Lewis rat at 1 to 100 mg/kg dosed via gavage after 1.25 to 24 hrs; format: ADME, organism-based; details: in vivo
[27] = target: T2, Voltage-gated inwardly rectifying potassium channel KCNH2; assay: Displacement of [3H]dofetilide from human ERG expressed in HEK293 cells after 45 mins by scintillation counting method

O=C(CCc1c[nH]nn1)NC1CCN(C(=O)OCc2cc(Cl)cc(Cl)c2)CC1
microsomal CLint at 1 µM [1]: 75 µL/min/mg

O=C(NCCC1CN(C(=O)OCc2cc(Cl)cc(Cl)c2)CCO1)c1ccc2[nH]c(=O)oc2c1 (racemic)
IC50 [2]: 10 nM

O=C(CCCc1c[nH]nn1)NC1CCN(C(=O)OCc2ccc(C(F)(F)F)cc2)CC1
Drug absorption [3]: 35%
IC50 [2]: 39 nM

O=C(NCCN1CCN(C(=O)OCc2cc(Cl)cc(Cl)c2)CC1)c1c[nH]c(=O)o1
Drug absorption [3]: 35%
solubility thermodynamic [4]: 60 µg/mL (≈ 135 µM)
IC50 [2]: 370 nM

O=C(NCCC1CCN(C(=O)OCc2cc(Cl)cc(Cl)c2)CC1)c1c[nH]c(=O)o1
Drug absorption [3]: 68%
solubility thermodynamic [4]: 80 µg/mL (≈ 181 µM)
IC50 [2]: 86 nM

O=C(CCCc1c[nH]nn1)NC1CCN(C(=O)OCc2ccc(Cl)cc2Cl)CC1
Drug absorption [3]: 43%

O=C(CCCc1c[nH]nn1)NC1CCN(C(=O)OCc2cc(Cl)cc(Cl)c2)CC1
inhibition in vivo at 0.3 mg/kg [5]: 70 to 80%
microsomal CLint at 1 µM [6]: 59 µL/min/mg
Vd [7]: 2.5 L/kg
clearance [8]: 16 mL/min/kg
AUC [9]: 17 µM·h
Drug absorption [3]: 43%
solubility thermodynamic [10]: 126 µg/mL (≈ 286 µM)
Cmax [11]: 2.85 µM
inhibition in vivo at 0.3 mg/kg [12]: 70 to 80%
IC50 [13]: 20 nM
microsomal CLint at 1 µM [1]: 104 µL/min/mg
fraction unbound at 5 µM [14]: 0.026
inhibition in vivo at 0.3 mg/kg [15]: 70 to 80%
inhibition in vivo at 0.3 mg/kg [16]: 70 to 80%
IC50 [17]: 20 nM
IC50 [18]: 20 nM
Tmax [19]: 1.3 h
bioavailability [20]: 68%
IC50 [21]: 20 nM
fraction unbound at 5 µM [22]: 0.04
half-life [23]: 5.3 h
IC50 [24]: 9 nM
IC50 [2]: 3.1 nM
IC50 [25]: 20900 nM

CN(CCC1CCN(C(=O)OCc2cc(Cl)cc(Cl)c2)CC1)C(=O)c1c[nH]nn1
Drug absorption [3]: 97%
microsomal CLint at 1 µM [1]: 51 µL/min/mg
IC50 [2]: 150 nM
IC50 [25]: 8600 nM

CN(C(=O)CCCc1c[nH]nn1)C1CCN(C(=O)OCc2cc(Cl)cc(Cl)c2)CC1
Drug absorption [3]: 89%

O=C(OCc1cc(Cl)cc(Cl)c1)N1CCC(N2CCN(C(=O)c3ccc4[nH]c(=O)oc4c3)CC2)C1 (racemic)
IC50 [2]: 18 nM

CN(CCC1CCN(C(=O)OCc2cc(Cl)cc(Cl)c2)CC1)C(=O)c1c[nH]c(=O)o1
Vd [7]: 2.2 L/kg
clearance [8]: 12 mL/min/kg
AUC [9]: 25 µM·h
Cmax [11]: 3.4 µM
microsomal CLint at 1 µM [1]: 235 µL/min/mg
fraction unbound at 5 µM [14]: 0.005
Tmax [19]: 2.5 h
bioavailability [20]: 80%
half-life [23]: 4.8 h

O=C(NCC1(O)CCN(C(=O)OCc2cc(Cl)cc(Cl)c2)CC1)c1ccc2[nH]c(=O)oc2c1
IC50 [2]: 8 nM

O=C(CCN1CCN(C(=O)OCC2CCCCC2)CC1)c1ccc2[nH]c(=O)oc2c1
IC50 [2]: 240 nM

O=C(CCN1CCN(C(=O)OCc2ccccc2)CC1)c1ccc2[nH]c(=O)oc2c1
IC50 [2]: 130 nM

N#Cc1cc(Cl)cc(COC(=O)N2CCC(NC(=O)CCCc3c[nH]nn3)CC2)c1
Drug absorption [3]: 21%
IC50 [2]: 7.7 nM

O=C(CCN1CCN(C(=O)OCc2cc(Cl)cc(Cl)c2)CC1)c1ccc2[nH]c(=O)oc2c1
bioavailability [26]: 43 to 83%
Drug absorption [3]: 81%
IC50 [27]: 2700 nM
solubility thermodynamic [4]: 10 to 11 µg/mL (≈ 20.9 to 23 µM)

O=C(CCN1CCN(C(=O)OCC2CCCC2)CC1)c1ccc2[nH]c(=O)oc2c1
IC50 [2]: 170 nM

O=C(OCc1cc(Cl)cc(Cl)c1)N1CC(N2CCN(C(=O)c3ccc4[nH]c(=O)oc4c3)CC2)C1
IC50 [2]: 3.9 nM

O=C(CCCc1c[nH]nn1)NC1CCN(C(=O)OCc2cc(F)cc(Cl)c2)CC1
Drug absorption [3]: 35%

Cn1cc(CCCC(=O)NC2CCN(C(=O)OCc3cc(Cl)cc(Cl)c3)CC2)nn1
IC50 [2]: 1370 nM
